Assay results taken from ChEMBL document CHEMBL1149502, “Conjugated indole-imidazole derivatives displaying cytotoxicity against multidrug resistant cancer cell lines” (Bioorg Med Chem Lett, 2006).

Tests used:
Type in all cases: functional, cell-based
HL-60 [1] = experiment: Cytotoxicity against human HL60/TX1000 cell line by MTS assay
How it was run: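 HL-60/TX1000 is a subline isolated in vitro by subculturing HL-60 in rising Taxol concentrations. It overexpresses MDR1 mRNA and P-glycoprotein (Western blot, anti-P-gp immunofluorescence). Cells were grown in RPMI1640 with 10% FC, penicillin, streptomycin and L-glutamine, split every third day and set at 2· 10⁵ cells/mL the day before. Compound was a 1 mM DMSO stock diluted into medium, read by MTS.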

MDA-MB-435 = experiment: Cytotoxicity against human MDA435 cell line by MTS assay
How it was run: (§1)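 Cells kept in RPMI1640 with 10% FC, 100 U/mL penicillin, streptomycin and […] L-glutamine. Split every third day and diluted to 2· 10⁵ cells/mL one day before testing, so exponentially growing cultures were used. Compound stock was 1 mM in DMSO, diluted straight into the medium to final concentrations. Viability was read by MTS.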

HL-60 [2] = experiment: Cytotoxicity against human HL60 cell line by MTS assay; how it was run: as §1
P388 = experiment: Cytotoxicity against murine P388 cell line by MTS assay; conditions: Mus musculus; how it was run: as §1
DU-145 = experiment: Cytotoxicity against human DU145 cell line by MTS assay; how it was run: as §1
MES-SA = experiment: Cytotoxicity against human MES-SA cell line by MTS assay; how it was run: as §1
MES-SA/Dx5 = experiment: Cytotoxicity against human MES-SA/DX5 cell line by MTS assay; how it was run: as §1

| Compound | IC50 (HL-60 [1]) [nM] | further results |
| --- | --- | --- |
| O=C(c1ncc[nH]1)c1cn(Cc2ccc(Cl)cc2)c2ccccc12 | 10000 |  |
| COC(=O)c1c[nH]c(C(=O)c2cn(Cc3ccc(Cl)cc3)c3ccccc23)n1 | 500 |  |
| CCNC(=O)c1c[nH]c(C(=O)c2cn(Cc3ccc(Cl)cc3)c3ccccc23)n1 | 5000 |  |
| O=C(c1nc2cc[nH]cc-2n1)c1cn(Cc2ccc(Cl)cc2)c2ccccc12 | 50 | IC50 (MDA-MB-435): 50 nM; IC50 (HL-60 [2]): 50 nM; IC50 (P388): 50 nM; IC50 (DU-145): 50 nM; IC50 (MES-SA): 10 nM; IC50 (MES-SA/Dx5): 50 nM |
| O=C(c1nc(CO)c[nH]1)c1cn(Cc2ccc(Cl)cc2)c2ccccc12 | 5000 |  |
| CCC(=O)c1c[nH]c(C(=O)c2cn(Cc3ccc(Cl)cc3)c3ccccc23)n1 | 500 |  |
| O=C(c1nc(C(O)c2cccnc2)c[nH]1)c1cn(Cc2ccc(Cl)cc2)c2ccccc12 (stereo unspecified) | 10000 |  |
| O=C(O)c1c[nH]c(C(=O)c2cn(Cc3ccc(Cl)cc3)c3ccccc23)n1 | 10000 |  |
| Cn1c(C(=O)c2cn(Cc3ccc(Cl)cc3)c3ccccc23)nc2cnccc21 | 10000 |  |
| O=C(c1nc(-c2ccccn2)c[nH]1)c1cn(Cc2ccc(Cl)cc2)c2ccccc12 | 500 |  |
| O=C(c1nc2ccc[nH]c-2n1)c1cn(Cc2ccc(Cl)cc2)c2ccccc12 | 10000 |  |
| O=C(c1cccnc1)c1c[nH]c(C(=O)c2cn(Cc3ccc(Cl)cc3)c3ccccc23)n1 | 500 |  |
| CC(=O)O[C@H]1C(=O)[C@@]2(C)[C@H]([C@H](OC(=O)c3ccccc3)[C@]3(O)C[C@H](OC(=O)[C@H](O)[C@@H](NC(=O)c4ccccc4)c4ccccc4)C(C)=C1C3(C)C)[C@]1(OC(C)=O)CO[C@@H]1C[C@@H]2O [PACLITAXEL] |  | IC50 (MDA-MB-435): 5 nM; IC50 (MES-SA): 5 nM; IC50 (MES-SA/Dx5): 5000 nM |
